# Only some compounds are listed: those with a hit (about 1.3% of all), similar ones and a draw of the others.
# VLA-4 inh: inhibition in human VLA-4 binding assay, primary screen, VLA-4 allosteric modulator project, MLPCN library, flow cytometry, VLA-4 expressing cells | Integrin alpha-4 (Homo sapiens), P13612 | ligand binding flow cytometry | inhibition, % (about 7 µM as worked out from the volumes in the protocol) | 330,000 compounds, 0.2% hits | AID 2557, 2010; in the data active = inhibition above about 50%
# GASC-1 inh: inhibitors of GASC-1 histone demethylase, primary screen, biochemical, fluorescence, DELFIA europium | inhibition, % at 2.35 µM | Lysine-specific demethylase 4C (Homo sapiens), Q9H3R0 | 330,000 compounds, 0.069% hits | GST-JMJD2C(1-420) H3K9me3 demethylation;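 active = more than half of a compound's replicate wells show inhibition beyond 50%, single wells judged on their own value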;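 also: signal counts dimethyl H3K9 product captured on neutravidin plate; 0% = median of DMSO wells and 100% = 0.3 times that DMSO median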
# Target sequence (Q9H3R0 1-420 limits assumed): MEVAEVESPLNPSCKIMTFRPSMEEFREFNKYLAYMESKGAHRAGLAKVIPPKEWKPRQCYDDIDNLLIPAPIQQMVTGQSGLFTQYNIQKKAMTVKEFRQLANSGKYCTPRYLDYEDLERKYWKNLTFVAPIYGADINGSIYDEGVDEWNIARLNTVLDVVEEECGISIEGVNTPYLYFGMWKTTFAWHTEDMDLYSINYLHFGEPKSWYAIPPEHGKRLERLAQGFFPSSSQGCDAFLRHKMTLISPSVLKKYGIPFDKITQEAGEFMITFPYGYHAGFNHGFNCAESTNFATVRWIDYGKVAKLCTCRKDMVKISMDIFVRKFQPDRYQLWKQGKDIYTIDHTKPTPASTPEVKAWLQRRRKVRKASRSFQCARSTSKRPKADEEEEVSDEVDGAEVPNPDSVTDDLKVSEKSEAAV
# procasp7 counter: procaspase-7 activators, primary screen, counter-screen for procaspase-3 activator project, biochemical, absorbance, HTS, human | Caspase-7 (Homo sapiens), P55210 | recombinant procaspase-7, Ac-DEVD-pNA absorbance 405 nm; D23A/D198A/D206A triple mutant, cannot self-cleave; scale: DMSO 0, 5 µM enzyme 100 | activation, % at 8.5 µM | 330,000 compounds, 0.093% hits;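 active = percent activation above the screen-wide mean plus 3 SD, cut at about 25% in these data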
#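 buffer or medium = Zinc-free HEPES/NaCl buffer, pH 7.4 | material = Procaspase-7 triple mutant (PC-7 D3A) | input = 2 µM procaspase-7 mutant as dispensed | signal = Epi-absorbance of released pNA at 405 nm, two timepoints | timing = 1 h preincubation, 2 h reaction | replicates = singlicate compound testing | evaluation = % activation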
# procasp3 activ: activators of human procaspase-3 D3A mutant, primary screen, biochemical, absorbance, PC-3 D3A mutant, single concentration; Caspase-3 (Homo sapiens), P42574; recombinant procaspase-3 D3A, Ac-DEVD-pNA absorbance 405 nm; activation, % at 8.5 µM; 330,000 compounds, 0.11% hits; AID 463141, 2010;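 active = activation above the mean of all tested compounds plus 3 SD, cut at about 21% in these data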;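 also: 0% = DMSO alone and 100% = DMSO wells spiked with extra 5 µM PC-3 D3A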
# Target sequence (P42574 whole entry D9A/D28A/D175A): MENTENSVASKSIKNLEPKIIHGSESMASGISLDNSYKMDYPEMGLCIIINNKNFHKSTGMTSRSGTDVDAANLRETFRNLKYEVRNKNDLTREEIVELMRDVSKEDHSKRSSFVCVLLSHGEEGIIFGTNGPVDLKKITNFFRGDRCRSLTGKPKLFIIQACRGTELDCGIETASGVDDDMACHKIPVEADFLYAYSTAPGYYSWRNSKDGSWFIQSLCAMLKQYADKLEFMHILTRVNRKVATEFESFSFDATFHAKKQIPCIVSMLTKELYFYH
#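 assay system = Procaspase-3 D3A mutant | signal = absorbance at 405 nm, 0 and 120 min | times = 1 h preincubation plus 2 h reaction at 25 °C | repeats = single replicate | read-out = % activation between DMSO and enzyme-spiked controls | medium = Zinc-free HEPES saline buffer with Triton X-100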
# GRK2 aptamer HTS: compounds blocking aptamer binding on GRK2 – biochemical, human GRK2, bead flow cytometry, HTS, primary screen. Beta-adrenergic receptor kinase 1 (Homo sapiens), P25098. FAM-aptamer displacement from GRK2. inhibition of aptamer binding, % at 10 µM. 330,000 compounds, 0.59% hits. AID 488847, 2010;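 active = inhibition of aptamer binding above 40%, roughly 3 SD of noise, on plates passing a quality check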;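 also: median bead fluorescence of bound FAM aptamer so fluorescent compounds give negative values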
# Hep lipid drop: inhibitors of hepatocyte lipid droplet formation, primary screen, imaging, high-throughput imaging, BODIPY stain; 240,000 compounds, 0.4% hits; inhibition, % at 6.5 µM; AML12 mouse hepatocytes, oleate lipid droplets;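 active = lipid droplet intensity inhibited by at least 50%, with more than 500 cells counted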
#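 System: AML12 hepatocytes (mouse). Probe or stimulus: oleic acid at 100 µM to induce lipid droplet formation. Times: overnight treatment with compound plus oleate. Detection: Image-based BODIPY and DAPI two-channel analysis. Evaluation: percent inhibition of filter-corrected integrated lipid droplet intensity per well.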
# GRK2 CP1: GRK2 aptamer-displacing inhibitors, retest, confirmation, biochemical, cherry pick 1, bead flow cytometry; shares compounds with GRK2 aptamer HTS; bead-bound GRK2, FAM-aptamer displacement; aptamer displacement, % at 10 µM; 2,000 compounds, 4% hits; AID 504451, 2011;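 active = aptamer displacement above 40%, near three times the noise of non-fluorescent compounds, on plates passing quality checks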;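 also: negative values mostly reflect intrinsic compound fluorescence rather than true enhancement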
# Aptamer quench SP: aptamer fluorescence quenching in GRK2 counter-screen; 2,000 tested, under 10 active; fluorescence response (% of DMSO), % at 10 µM; shares compounds with GRK2 aptamer HTS; Carboxyfluorescein RNA aptamer on beads, flow cytometry quenching; active compounds read low;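 active = compounds that quench the bead-bound fluorescent RNA probe, cutting fluorescence to under half of the solvent control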;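 also: counterscreen run without GRK2 so only probe quenching by compound is measured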
# GRK2 confirm 2: GRK2 aptamer-displacing inhibitors, hit retest, confirmation, biochemical, cherry pick 2, bead flow cytometry; shares compounds with GRK2 aptamer HTS; bead-bound GRK2, FAM-aptamer displacement; inhibition of aptamer binding, % at 10 µM; 360 tested, under 10 active;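 active = inhibition of aptamer binding above 40%, about triple the noise seen with nonglowing compounds, on plates passing quality control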;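 also: negative values mostly come from compounds that fluoresce themselves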
# FAM quench CP2: quenches fluorescent RNA aptamer, GRK2 hit artifact; shares compounds with GRK2 aptamer HTS; carboxyfluorescein RNA aptamer beads, flow cytometry quenching; active compounds read low; fluorescence response vs DMSO, % at 10 µM; 360 tested, under 10 active;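 active = response vs DMSO under 50%, meaning signal dropped by over half, treated as fluorescence quencher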;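 also: labelled aptamer on streptavidin beads without GRK2 as a quench counter-screen; 100% = bead fluorescence of DMSO wells and lower means quenching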
# Starred values were filed as active, the others as inactive; ? = inconclusive; / = no result shown.
SMILES,VLA-4 inh,GASC-1 inh,procasp7 counter,procasp3 activ,GRK2 aptamer HTS,Hep lipid drop,GRK2 CP1,Aptamer quench SP,others
O=C(CCc1ccc(Oc2cc([N+](=O)[O-])cc([N+](=O)[O-])c2)cc1)NC1CCCC1,-6,-32,-9,-11,99*,-8,2,92,
O=C(NCc1ccc(F)cc1)c1c2c(nc3ccccc13)CCC2,-5,6,-4,1,2,-17,/,/,GRK2 confirm 2=-16;FAM quench CP2=100
O=C1CC2(CCN(C(=O)c3ccccc3[N+](=O)[O-])CC2)Oc2ccccc21,0,1,1,14,2,/,/,/,
COC(=O)NCc1ccc(S(=O)(=O)N2CCOCC2)cc1,-1,-11,0,2,72*,-4,2,95,
Cc1oc(-c2cccc(Cl)c2)nc1CS(=O)(=O)CC(=O)NC1CCCC1,1,48,11,-3,67*,0,-2,96,
CCCOc1ccc(OC(=O)Cc2ccc(OC)c(S(=O)(=O)N3CCOCC3)c2)cc1,6,4,-3,10,100*,/,-7,100,
O=C(COC(=O)Cc1ccc(Cl)cc1)NCc1ccco1,1,/,-3,8,59*,/,33,98,
C/C(=N\Nc1nc2ccccc2s1)c1cccs1,-19,-14,-12,-3,0,6,/,/,
CCN(C(=O)CN1CCc2ccccc21)c1c(N)n(Cc2ccccc2)c(=O)[nH]c1=O,4,?,5,-1,0,2,-1,99,
Cc1cc(Br)ccc1SCC(=O)OCC(=O)NCc1ccco1,-5,0,-9,4,52*,-1,25,100,
COc1ccc(Cl)cc1NC(=O)CN(C)C(=O)C12CC3CC(CC(Cl)(C3)C1)C2,11,-6,/,/,0,-6,/,/,
CN(C)c1ccc(N2C(=NC(=O)C3CCCO3)SC3CS(=O)(=O)CC32)cc1 (stereo unspecified),-5,6,-2,-5,0,9,/,/,
CCCCCC(=O)N1CC2(CC(c3cccc(NC(=O)[C@@H]4CCC(=O)N4)c3)=NO2)C[C@@H]1C(N)=O (stereo partly specified),3,-2,1,5,0,/,/,/,GRK2 confirm 2=-13;FAM quench CP2=100
O=C(NC1CCCCC1)N1CCSC1=Nc1ccccc1,0,16,12,15,43*,/,1,93,
Cc1ccc(S(=O)(=O)N2CCCCC2)cc1NC(=O)c1cc(F)c(F)c(F)c1F,3,-1,17,10,1,/,/,/,
COc1ccc(C(=O)Nc2cccc(C(=O)NCc3ccco3)c2)cc1,-3,-23,-1,-4,0,-4,-1,96,
Cc1cccc(N(C(=O)c2csnn2)C(C(=O)NC2CCCCC2)c2ccncc2)c1 (stereo unspecified),2,-2,-6,-13,0,-18,/,/,
COc1ccc(C(=O)Nc2ccccc2NC(=O)c2ccco2)cc1OC,-1,0,4,-3,44*,/,3,97,
Cc1ccc(S(=O)(=O)N2CCOCC2)cc1C(=O)OCC(=O)Nc1ccc2[nH]c(=O)[nH]c2c1,3,17,10,1,0,/,/,/,
O=C(c1cccc(S(=O)(=O)N2CCc3ccccc32)c1)N1CCN(c2ccccn2)CC1,27,0,7,6,2,-26,0,97,
C#CCOCCOCCOCCNc1nc(N2CCN(C(=O)CCCCCCCCCCNC(=O)[C@@H](CCC(=O)O)n3cc(CCCCCN)nn3)CC2)nc(N2CCN(C(=O)CCCCCCCCCCNC(=O)[C@H](CO)n3cc(CCCSC)nn3)CC2)n1,-7,/,4,3,2,/,/,/,
O=C(c1ccccc1)N1N=C(C(F)(F)F)CC1(O)c1ccc(F)cc1 (stereo unspecified),-4,7,1,-1,3,-7,/,/,
Oc1cc(-n2cccn2)c(O)cc1-n1cccn1,9,15,-25,-25,0,0,/,/,
Cc1ccc(-n2nc3c(=O)n(CC(=O)NCc4ccccc4)nc(C)c3c2C)cc1,4,-4,5,5,0,8,/,/,
O=C(NCc1ccco1)c1cccc(NC(=O)c2ccco2)c1,-1,2,-1,10,0,8,-3,101,
SMILES,VLA-4 inh,GASC-1 inh,procasp7 counter,procasp3 activ,GRK2 aptamer HTS,Hep lipid drop,GRK2 CP1,Aptamer quench SP,others
O=c1[nH]n(-c2ccc(F)cc2)c2ncccc12,-20,4,4,16,53*,/,1,104,
CN(Cc1ccccc1)c1nc(CN2CCOCC2)nc2scc(-c3ccccc3)c12,-6,-1,-3,7,5,-6,-4,95,
Cc1ccsc1/C=N/NC(=O)CNC(=O)c1ccco1,30,-11,2,-2,0,9,/,/,
Nc1c(C(=O)O)sc2nc3c(cc12)CCCC3,-18,-1,-5,-6,4,0,/,/,
CCC(CC)NC(=O)CSc1ccc(S(=O)(=O)N2CCOCC2)cn1,11,-5,-8,-4,0,/,/,/,
CC(OC(=O)Cc1c[nH]c2ccccc12)C(=O)N(C)c1ccccc1 (stereo unspecified),18,-6,3,7,9,/,-1,96,
O=C(C1COc2ccccc2O1)N1CCN(c2ccc([N+](=O)[O-])cc2)CC1 (stereo unspecified),12,-3,-12,-10,98*,/,-2,98,
C#CCn1c(=NC(=O)c2cccs2)sc2cccc(OCC)c21,0,2,7,11,2,-15,/,/,
Cn1ccnc1C1CCCCN1Cc1nc(Cc2cccc(C(F)(F)F)c2)no1 (stereo unspecified),-4,-11,1,6,0,-14,-1,101,
CCN(CC)c1ccc(NC(=O)c2cc3c(OC)cccc3[nH]2)cc1,13,-3,3,-4,12,-4,1,94,
